The source made the active and inactive calls. No cut-off for these calls is given here.
How the values were obtained:
[1] = target: T1, 5-hydroxytryptamine receptor 1A (Homo sapiens, UniProt P08908); test: Displacement of [3H]8-OH-DPAT from recombinant human 5-HT1A receptor expressed in HeLa cell membranes after 30 mins by TopCount liquid scintillation counting method; format: cell-based
T1 sequence (P08908 whole entry): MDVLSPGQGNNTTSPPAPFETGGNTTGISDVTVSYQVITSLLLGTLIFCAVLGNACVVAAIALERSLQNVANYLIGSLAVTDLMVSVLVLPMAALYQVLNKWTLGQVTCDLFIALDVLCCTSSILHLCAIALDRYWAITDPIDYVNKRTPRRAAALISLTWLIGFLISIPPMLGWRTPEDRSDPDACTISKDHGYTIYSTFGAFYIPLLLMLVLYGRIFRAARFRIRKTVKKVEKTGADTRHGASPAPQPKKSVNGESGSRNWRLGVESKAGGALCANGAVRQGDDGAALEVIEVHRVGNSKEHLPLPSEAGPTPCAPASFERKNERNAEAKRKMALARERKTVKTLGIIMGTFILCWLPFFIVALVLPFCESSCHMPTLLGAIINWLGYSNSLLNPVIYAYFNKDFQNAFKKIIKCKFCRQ

[2] = target: T2, Alpha-1A adrenergic receptor (Homo sapiens, UniProt P35348); test: Displacement of [3H]prazosin from recombinant human alpha1a adrenergic receptor expressed in CHO cell membranes after 30 mins by TopCount liquid scintillation counting method
T2 sequence (P35348 whole entry): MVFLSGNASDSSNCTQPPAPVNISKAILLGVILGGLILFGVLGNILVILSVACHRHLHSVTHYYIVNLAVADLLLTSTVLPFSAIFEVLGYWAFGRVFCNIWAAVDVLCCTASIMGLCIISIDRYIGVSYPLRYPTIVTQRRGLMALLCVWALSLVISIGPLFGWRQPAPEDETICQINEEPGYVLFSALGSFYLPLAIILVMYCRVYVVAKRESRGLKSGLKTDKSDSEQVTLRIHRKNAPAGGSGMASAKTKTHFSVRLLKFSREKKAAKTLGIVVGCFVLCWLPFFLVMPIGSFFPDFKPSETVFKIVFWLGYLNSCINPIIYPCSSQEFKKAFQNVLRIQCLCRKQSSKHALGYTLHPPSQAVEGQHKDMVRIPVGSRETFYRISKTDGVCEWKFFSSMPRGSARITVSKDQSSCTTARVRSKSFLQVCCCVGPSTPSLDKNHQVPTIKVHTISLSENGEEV
How it was run: (§1)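 Membranes from CHO cells stably expressing each human α1 subtype (70 µg protein), incubated in 50 mM Tris pH 7.4 with 0.1–0.4 nM [3H]prazosin and competitor (1 pM–1 µM) for 30 min at 25 °C. Nonspecific binding defined with 10 µM tamsulosin. Filtration and scintillation counting.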

[3] = target: T3, Alpha-1B adrenergic receptor (Homo sapiens, UniProt P35368); test: Displacement of [3H]prazosin from recombinant human alpha1b adrenergic receptor expressed in CHO cell membranes after 30 mins by TopCount liquid scintillation counting method
T3 sequence (P35368 whole entry): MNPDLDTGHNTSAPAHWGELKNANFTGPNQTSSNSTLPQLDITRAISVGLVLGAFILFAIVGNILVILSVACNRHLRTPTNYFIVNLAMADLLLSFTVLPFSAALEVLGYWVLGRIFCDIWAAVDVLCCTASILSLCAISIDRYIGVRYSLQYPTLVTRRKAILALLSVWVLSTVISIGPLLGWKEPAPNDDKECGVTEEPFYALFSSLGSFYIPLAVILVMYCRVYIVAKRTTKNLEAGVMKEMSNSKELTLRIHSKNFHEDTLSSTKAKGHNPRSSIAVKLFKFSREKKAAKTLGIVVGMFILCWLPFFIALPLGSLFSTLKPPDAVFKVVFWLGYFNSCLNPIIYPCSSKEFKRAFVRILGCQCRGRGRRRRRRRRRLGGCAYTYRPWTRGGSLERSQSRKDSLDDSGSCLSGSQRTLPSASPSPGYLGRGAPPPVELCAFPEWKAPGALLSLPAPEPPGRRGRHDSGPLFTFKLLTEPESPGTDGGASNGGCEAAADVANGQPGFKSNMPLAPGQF
How it was run: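 Membranes from CHO cells stably expressing each human α1 subtype (70 µg protein), incubated in 50 mM Tris pH 7.4 with 0.1–0.4 nM [3H]prazosin and competitor (1 pM–1 µM) for 30 min at 25 °C. Nonspecific binding defined with 10 µM tamsulosin. Filtration and scintillation counting. Ki by Cheng–Prusoff; pKi mean of 2–3 experiments in duplicate.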

[4] = target: T4, Alpha-1D adrenergic receptor (Homo sapiens, UniProt P25100); test: Displacement of [3H]prazosin from recombinant human alpha1d adrenergic receptor expressed in CHO cell membranes after 30 mins by TopCount liquid scintillation counting method; how it was run: as §1
T4 sequence (P25100 whole entry): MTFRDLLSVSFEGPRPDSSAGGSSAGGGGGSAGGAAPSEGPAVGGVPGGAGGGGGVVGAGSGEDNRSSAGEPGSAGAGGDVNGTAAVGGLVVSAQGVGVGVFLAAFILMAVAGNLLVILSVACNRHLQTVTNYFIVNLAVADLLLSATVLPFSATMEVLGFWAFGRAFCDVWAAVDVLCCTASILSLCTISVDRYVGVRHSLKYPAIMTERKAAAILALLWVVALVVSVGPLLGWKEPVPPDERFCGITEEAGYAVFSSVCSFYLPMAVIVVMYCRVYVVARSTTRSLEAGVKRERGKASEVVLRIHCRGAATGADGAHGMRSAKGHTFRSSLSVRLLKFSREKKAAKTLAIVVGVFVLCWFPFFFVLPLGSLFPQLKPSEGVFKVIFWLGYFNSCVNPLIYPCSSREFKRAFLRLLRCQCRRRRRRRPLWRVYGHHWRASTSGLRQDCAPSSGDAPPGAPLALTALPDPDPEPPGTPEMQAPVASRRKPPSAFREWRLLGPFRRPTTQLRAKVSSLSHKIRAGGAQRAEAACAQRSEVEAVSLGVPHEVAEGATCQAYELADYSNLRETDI

[5] = target: T5, 5-hydroxytryptamine receptor 1A (Homo sapiens) (UniProt P08908); test: Agonist activity at recombinant human 5-HT1A receptor expressed in HeLa cell membranes assessed as induction of [35S]GTPgammaS binding preincubated for 20 mins followed by [35S]GTPgammaS addition measured after 30 mins by liquid scintillation counting method; format: functional
T5 sequence (whole entry): T1 sequence (P08908 whole entry)
How it was run: (§2)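 HeLa membranes with recombinant human 5-HT1A (50-70 µg protein) in 20 mM HEPES, 3 mM MgSO4, 120 mM NaCl, pH 7.4. Pre-incubated with 30 µM GDP and drug (0.01 nM–10 µM) for 20 min at 30 °C, then 200 pM [35S]GTPγS added for 30 min at 30 °C. Nonspecific binding defined with 10 µM GTPγS. Filtration and scintillation counting. Emax and pD2 taken from concentration–response fits.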

[6] = Neuroprotective activity against oligomycin A-induced cell death in human SH-SY5Y cells assessed as increase in cell viability at 0.1 uM after 24 hrs by MTT assay; format: functional
How it was run: (§3)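 SH-SY5Y cells seeded at 10,000 cells/well and grown 24 h at 37 °C, 5% CO2. Then co-incubated 24 h with compound at 0.1 μM plus one insult: H2O2 195 μM, oligomycin A 30 μM or rotenone 75 μM. Viability read by MTT at 570 nm. Given as percent neuroprotection ± SD from three independent experiments.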

[7] = Neuroprotective activity against H2O2-induced cell death in human SH-SY5Y cells assessed as increase in cell viability at 0.1 uM after 24 hrs by MTT assay; format: functional; how it was run: as §3
[8] = Cytotoxicity against human SH-SY5Y cells assessed as reduction in cell viability after 24 hrs by MTT assay; format: toxicity, cell-based
How it was run: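 SH-SY5Y cells in DMEM with 10% heat-inactivated FBS, 2 mM L-glutamine, penicillin/streptomycin, 37 °C, 5% CO2; seeded 10,000 cells/well and incubated overnight. Compounds added at 0.1-100 μM for 24 h at 37 °C. MTT (0.5% w/v) added for 3 h, cells lysed in DMSO/EtOH 1:1, absorbance at 570 nm. IC50 taken as the concentration giving 50% growth inhibition.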

[9] = Neuroprotective activity against rotenone-induced cell death in human SH-SY5Y cells assessed as increase in cell viability at 1 uM after 24 hrs by MTT assay; format: functional
How it was run: (§4)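 SH-SY5Y cells seeded at 10,000 cells/well and grown 24 h at 37 °C, 5% CO2. Then co-incubated 24 h with compound at 1 μM plus one insult: H2O2 195 μM, oligomycin A 30 μM or rotenone 75 μM. Viability read by MTT at 570 nm. Given as percent neuroprotection ± SD from three independent experiments.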

[10] = Efflux ratio of apparent permeability from basolateral to apical over apical to basolateral side in MDCK2-MDR1 cells at 75 uM after 120 mins by UV-Visible spectrophotometric method; format: ADME, cell-based, Canis lupus familiaris; details: dog, MDCK-MDR1
[11] = Apparent permeability from apical to basolateral side in MDCK2-MDR1 cells at 75 uM after 120 mins by UV-Visible spectrophotometric method; format: ADME, cell-based, Canis lupus familiaris, MDCK-II; details: dog, MDCK-MDR1
How it was run: (§5)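 MDCKII-MDR1 cells seeded at 100,000 cells/cm² on Transwell inserts (0.4 µm pores); monolayers with TEER 800 Ohm cm² used. Equilibrated 30 min at 37 °C in pH 7.4 bicarbonate/glucose transport medium. Receiver sampled after 120 min at 37 °C, 5% CO2, quantified by UV-Vis. Papp calculated from acceptor/initial concentration. Triplicate wells, three experiments.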

[12] = Neuroprotective activity against rotenone-induced cell death in human SH-SY5Y cells assessed as increase in cell viability at 0.1 uM after 24 hrs by MTT assay; format: functional; how it was run: as §3
[13] = Neuroprotective activity against oligomycin A-induced cell death in human SH-SY5Y cells assessed as increase in cell viability at 1 uM after 24 hrs by MTT assay; format: functional; how it was run: as §4
[14] = Apparent permeability from basolateral to apical side in MDCK2-MDR1 cells at 75 uM after 120 mins by UV-Visible spectrophotometric method; format: ADME, cell-based, Canis lupus familiaris, MDCK-II; details: dog, MDCK-MDR1; how it was run: as §5
[15] = target: T5, 5-hydroxytryptamine receptor 1A (Homo sapiens); test: Agonist activity at recombinant human 5-HT1A receptor expressed in HeLa cell membranes assessed as induction of [35S]GTPgammaS binding up to 10 uM preincubated for 20 mins followed by [35S]GTPgammaS addition measured after 30 mins by liquid scintillation counting method relative to serotonin; format: functional; how it was run: as §2
[16] = Neuroprotective activity against H2O2-induced cell death in human SH-SY5Y cells assessed as increase in cell viability at 1 uM after 24 hrs by MTT assay; format: functional; how it was run: as §4
[17] = system: Mus musculus; test: Analgesic activity in Swiss CD1 mouse assessed reduction in formalin-induced inflammatory pain by measuring reduction in time spent in licking or biting formalin injected hind paw at 10 mg/kg, ip pretreated for 15 mins followed by formalin injection measured every 5 mins for 10 to 60 mins; format: functional, organism-based
How it was run: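 Male Swiss […] mice, 25-30 g. Dosed i.p. in saline with 10% DMSO (5 ml/kg) 15 min before 5% formalin (10 µl) into the right hind paw. […] 8-10 mice per group; mean ± SEM; two-way repeated-measures ANOVA with Bonferroni post hoc test; scored blind.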

| Structure (SMILES) | Ki [1] [nM] | Ki [2] [nM] | Ki [3] [nM] | Ki [4] [nM] | pD2 [5] | other results |
| --- | --- | --- | --- | --- | --- | --- |
| COc1ccccc1N1CCN(CC2CSC3(CCCCC3)O2)CC1 (stereo not given) | 5.01 | 57.5 | 191 | 38.9 |  |  |
| COc1ccccc1N1CCN(CCN2C(=O)CC3(CCCC3)CC2=O)CC1 |  |  |  |  | 9.27 |  |
| COc1ccccc1OCCNCC1CSC2(CCCCC2)S1 (stereo not given) | 0.933 | 186 | 195 | 34.7 | 9.58 | Activity [6]: 81%; Activity [7]: 83%; IC50 at 24 h [8]: 51000 nM; Activity [9]: 66%; efflux ratio at 2 h, 75 µM [10]: 0.98; Papp A→B at 2 h, 75 µM [11]: 11.1 ×10⁻⁶ cm/s; Activity [12]: 62%; Activity [13]: 86%; Papp B→A at 2 h, 75 µM [14]: 10.9 ×10⁻⁶ cm/s; Emax [15]: 74%; Activity [16]: 66%; Activity [17]: Active |
| OO [HYDROGEN PEROXIDE] |  |  |  |  |  | IC50 at 24 h [8]: 195000 nM |
| CC[C@H]1/C=C/C=C/C[C@@H](C)[C@H](O)[C@@](C)(O)C(=O)[C@@H](C)[C@H](O)[C@@H](C)C(=O)[C@@H](C)[C@H](O)[C@@H](C)/C=C/C(=O)O[C@@H]2[C@H](C)[C@H](CC1)O[C@]1(CC[C@H](C)[C@H](C[C@@H](C)O)O1)[C@H]2C [OLIGOMYCIN] |  |  |  |  |  | IC50 at 24 h [8]: 29000 nM |
| C=C(C)[C@H]1Cc2c(ccc3c2O[C@@H]2COc4cc(OC)c(OC)cc4[C@@H]2C3=O)O1 [ROTENONE] |  |  |  |  |  | IC50 at 24 h [8]: 74100 nM |
| c1ccc(OCCNCC2CSC3(CCCCC3)O2)cc1 (stereo not given) | 22.9 | > 1000 | 437 | 214 |  |  |
| COc1ccccc1N1CCN(CC2CSC3(CCCCC3)S2)CC1 (stereo not given) | 3.02 | 200 | 407 | 100 | 8.61 | Emax [15]: 37% |
| c1ccc(OCCNCC2COC3(CCCCC3)O2)cc1 (stereo not given) |  | > 1000 | 977 | 550 |  |  |
| COc1ccccc1N1CCN(CC2COC3(CCCCC3)O2)CC1 (stereo not given) |  |  |  |  | 8.61 |  |
| COc1cccc(OC)c1OCCNCC1COC2(CCCCC2)O1 (stereo not given) |  | > 1000 | > 1000 | 1780 |  |  |
| COc1ccccc1OCCNCC1CSC2(CCCCC2)O1 (stereo not given) | 2.24 | 269 | 219 | 32.4 |  |  |
| c1ccc(OCCNCC2CSC3(CCCCC3)S2)cc1 (stereo not given) | 1.55 | > 1000 | 550 | 123 | 8.27 | Emax [15]: 85% |
| COc1ccccc1OCCNCC1COC2(CCCCC2)O1 (stereo not given) |  | 229 | 389 | 95.5 |  |  |

Source: ChEMBL document CHEMBL3877267, “Synthesis, biological evaluation and molecular modeling of 1-oxa-4-thiaspiro- and 1,4-dithiaspiro[4.5]decane derivatives as potent and selective 5-HT1A receptor agonists” (Eur J Med Chem, 2017)
